Laboratory results as given in ChEMBL document CHEMBL1649213, “The arabinosyltransferase EmbC is inhibited by ethambutol in Mycobacterium tuberculosis” (2009).
≈ marks a conversion by molar mass, not a printed value.

Key:
Format in all cases: functional
[1] = system: Mycobacterium tuberculosis; assay: Antimicrobial activity against Mycobacterium tuberculosis embA V280M gene after 48 hrs by agar proportion method
[2] = system: Mycobacterium tuberculosis; assay: Antimicrobial activity against Mycobacterium tuberculosis harboring Mycobacterium smegmatis embB gene after 48 hrs by agar proportion method
[3] = system: Mycobacterium tuberculosis; assay: Antimicrobial activity against Mycobacterium tuberculosis harboring Mycobacterium smegmatis embB M292L mutant gene after 48 hrs by agar proportion method
[4] = system: Mycobacterium tuberculosis; assay: Antimicrobial activity against Mycobacterium tuberculosis harboring Mycobacterium smegmatis embB M292I mutant gene after 48 hrs by agar proportion method
[5] = system: Mycobacterium tuberculosis; assay: Antimicrobial activity against Mycobacterium tuberculosis harboring Mycobacterium smegmatis embB M292V mutant gene after 48 hrs by agar proportion method
[6] = system: Mycobacterium tuberculosis; assay: Antimicrobial activity against Mycobacterium tuberculosis expressing EmbC M300L mutant gene after 48 hrs
Procedure, shortened: (§1)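 Spot test: 20 µl exponential-phase culture spotted on 7H10 agar plus 10% OADC with EMB 0 to 128 µg/ml. Incubated at 37°C for 10 to 30 days, and growth scored against the drug-free lawn. MIC taken as the highest EMB concentration allowing growth.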

[7] = system: Mycobacterium tuberculosis; assay: Antimicrobial activity against Mycobacterium tuberculosis expressing EmbC M300L mutant gene after 48 hrs by agar proportion method
[8] = system: Mycobacterium tuberculosis; assay: Antimicrobial activity against Mycobacterium tuberculosis expressing EmbC M300I mutant gene after 48 hrs; procedure, shortened: as §1
[9] = system: Mycobacterium tuberculosis; assay: Antimicrobial activity against Mycobacterium tuberculosis expressing EmbC M300I mutant gene after 48 hrs by agar proportion method
[10] = system: Mycobacterium tuberculosis; assay: Antimicrobial activity against Mycobacterium tuberculosis expressing EmbC M300V mutant gene after 48 hrs; procedure, shortened: as §1
[11] = system: Mycobacterium tuberculosis; assay: Antimicrobial activity against Mycobacterium tuberculosis expressing EmbC M300V mutant gene after 48 hrs by agar proportion method
[12] = system: Mycobacterium tuberculosis; assay: Antimicrobial activity against Mycobacterium tuberculosis expressing EmbC T270I mutant gene after 48 hrs; procedure, shortened: as §1
[13] = system: Mycobacterium tuberculosis; assay: Antimicrobial activity against Mycobacterium tuberculosis expressing EmbC T270I mutant gene after 48 hrs by agar proportion method
[14] = system: Mycobacterium tuberculosis; assay: Antimicrobial activity against Mycobacterium tuberculosis expressing EmbC D249G mutant gene after 48 hrs; procedure, shortened: as §1
[15] = system: Mycobacterium tuberculosis; assay: Antimicrobial activity against Mycobacterium tuberculosis expressing EmbC D249G mutant gene after 48 hrs by agar proportion method
Procedure, shortened: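 Agar proportion method: 10^4 CFU plated on 7H10-OADC with EMB or drug-free, and colonies counted after 4 weeks. MIC99 is the lowest concentration at which <1% of cells formed colonies.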

[16] = system: Mycobacterium tuberculosis; assay: Ratio of MIC for Mycobacterium tuberculosis expressing wild type EmbC gene to MIC for Mycobacterium tuberculosis expressing EmbC D249G mutant gene

With `CC[C@@H](CO)NCCN[C@@H](CC)CO` [ETHAMBUTOL] the MIC [1] was 4 µg/mL (≈ 19.6 µM), the MIC [2] was 8 µg/mL (≈ 39.2 µM) and the MIC [3] was 8 µg/mL (≈ 39.2 µM). It also gave an MIC [4] of 3 µg/mL (≈ 14.7 µM), an MIC [5] of 3 µg/mL (≈ 14.7 µM) and an MIC [6] of 0.5 µg/mL (≈ 2.45 µM). The MIC90 [7] was 0.5 µg/mL (≈ 2.45 µM), the MIC [8] was <3 µg/mL and the MIC90 [9] was 1 µg/mL (≈ 4.89 µM). For the same compound, the MIC [10] was 0.5 µg/mL (≈ 2.45 µM), the MIC90 [11] was <0.5 µg/mL and the MIC [12] was 4 µg/mL (≈ 19.6 µM). For the same compound, the MIC90 [13] was 1 µg/mL (≈ 4.89 µM), the MIC [14] was 0.5 µg/mL (≈ 2.45 µM) and the MIC90 [15] was <0.5 µg/mL. The Ratio [16] was 6.
